The list is not random: actives were taken first. Their share in the collection is about 2.3%.
TRPC4 inh = inhibitors of mouse TRPC4 channel, primary screen, Fluo4 calcium, HEK293 TRPC4beta/mu-opioid cells. 300,000 tested, 0.39% active. Short transient receptor potential channel 4 (Mus musculus), Q9QUQ5. B-score at 10 µM. DAMGO-evoked Fluo4 calcium flux; stronger effect = lower value. AID 2247, 2010;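 active = B-score over 3 SD under the library average, no early fluorescence shift, positive overall ratio signal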
Target sequence (Q9QUQ5 whole entry, looked up): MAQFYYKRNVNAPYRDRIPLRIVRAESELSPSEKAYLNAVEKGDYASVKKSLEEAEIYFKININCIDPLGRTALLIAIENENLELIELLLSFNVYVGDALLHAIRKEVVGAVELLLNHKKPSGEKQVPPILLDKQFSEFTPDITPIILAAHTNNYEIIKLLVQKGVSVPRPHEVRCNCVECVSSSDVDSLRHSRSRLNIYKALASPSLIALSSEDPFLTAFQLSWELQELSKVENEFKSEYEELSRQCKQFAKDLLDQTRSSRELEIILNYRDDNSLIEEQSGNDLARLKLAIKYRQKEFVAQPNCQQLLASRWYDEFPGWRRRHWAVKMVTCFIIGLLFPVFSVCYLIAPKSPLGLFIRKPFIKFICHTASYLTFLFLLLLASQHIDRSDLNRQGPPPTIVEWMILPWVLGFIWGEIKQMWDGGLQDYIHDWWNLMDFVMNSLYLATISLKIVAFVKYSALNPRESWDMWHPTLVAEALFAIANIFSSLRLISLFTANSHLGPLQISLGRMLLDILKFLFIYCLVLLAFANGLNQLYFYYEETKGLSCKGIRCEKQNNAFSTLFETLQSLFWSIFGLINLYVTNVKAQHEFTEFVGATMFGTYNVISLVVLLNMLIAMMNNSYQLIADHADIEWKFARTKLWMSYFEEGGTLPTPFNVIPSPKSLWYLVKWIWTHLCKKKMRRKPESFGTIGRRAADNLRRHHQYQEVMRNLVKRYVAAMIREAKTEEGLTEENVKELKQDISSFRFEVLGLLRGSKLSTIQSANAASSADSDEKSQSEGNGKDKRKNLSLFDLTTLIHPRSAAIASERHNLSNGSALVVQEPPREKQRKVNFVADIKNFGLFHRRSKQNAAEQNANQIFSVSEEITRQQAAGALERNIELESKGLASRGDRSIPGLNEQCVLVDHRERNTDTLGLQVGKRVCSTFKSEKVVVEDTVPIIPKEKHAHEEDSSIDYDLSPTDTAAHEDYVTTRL
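material = TRPC4beta/mu-opioid receptor HEK293 cell line | probe or stimulus = sequential submaximal and maximal DAMGO stimulation | compound dosing = one concentration per compound | measured by = Fluo4 Ca2+ flux fluorescence | evaluation = integrated fluorescence ratio relative to baseline, converted to per-well B score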
TRPC6 inh = mouse TRPC6 channel inhibitors, primary screen, cell-based, HEK293, membrane potential dye; 310,000 tested, 1.1% active; B-score at 10 µM; ACh-evoked depolarization; stronger effect = lower value; AID 2553, 2010; Short transient receptor potential channel 6 (Mus musculus), Q61143;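 active = B-score under library mean minus 3 SD, initial fluorescence not abnormally high, positive integrated signal ratio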;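 also: B-score derived from integrated fluorescence ratio over the kinetic read; more negative B-score means stronger inhibition of depolarization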
TRPC4 potent = positive allosteric modulators of TRPC4, primary screen, cell-based, mouse TRPC4beta, HEK293 mu-opioid, Fluo-4 calcium. Short transient receptor potential channel 4 (Mus musculus), Q9QUQ5. DAMGO EC20, Fluo-4 Ca2+ flux; stronger effect = higher value. B-score at 10 µM. AID 2227, 2009. 310,000 tested, 0.42% active;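 active = B-score of calcium response area above 5 SD of library B-scores, with initial fluorescence ratio within 5 SD of library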;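 also: B-score of integrated fluorescence ratio over time as area under calcium response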
TRPC4 act = activators of mouse TRPC4 channel, primary screen, Fluo4 calcium, HEK293 TRPC4beta/mu-opioid cells; Short transient receptor potential channel 4 (Mus musculus), Q9QUQ5; Fluo4 calcium fluorescence; stronger effect = higher value; B-score at 10 µM; 310,000 tested, 0.49% active;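 active = B-score above 5 SD of library B-scores, and initial fluorescence ratio not above library mean plus 5 SD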;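 also: positive B-score marks a calcium rise read as TRPC4 activation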
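System: HEK293 cells stably co-expressing mouse TRPC4beta and mu-opioid receptor; Schedule: Fluo4 dye loading 45 min at room temperature, 110 s recording; Detection: Fluo4 fluorescence, kinetic; Evaluation: B-scored integrated calcium fluorescence ratio; Controls: buffer (low) and maximal DAMGO (high).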
TRPC6 act = mouse TRPC6 channel activators, primary screen, cell-based, HEK293, membrane potential dye; HEK293-TRPC6 membrane potential dye fluorescence; stronger effect = higher value; B-score at 10 µM; 310,000 tested, 0.13% active; AID 2550, 2010;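 active = B-score of the integrated fluorescence ratio above library mean plus 3 SD, and starting fluorescence ratio within library mean plus 5 SD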;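 also: higher score means more depolarization so channel activation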
TRPC4 spec 2 = second check of whether TRPC6 inhibitors also affect mouse TRPC4. inhibition, % at 10 µM. 920 tested, 42% active. AID 2776. shares compounds with TRPC6 inh. HEK293 TRPC4/MOR, membrane potential dye fluorescence; channel activated by saturating DAMGO dose;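 active = compounds whose fluorescence signal differed from control wells by over 3 SD, either direction, in both duplicate plates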
TRPC4 spec = mouse TRPC4 modulation by TRPC6 hits, confirmation, selectivity assay for TRPC6 inhibitor project, cell-based, HEK293 TRPC4/mu-opioid, membrane potential dye; shares compounds with TRPC6 inh; membrane potential fluorescence; activity change, negative = inhibition, % at 10 µM; 920 tested, 61% active; AID 2777, 2010;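 active = rise or fall in signal beyond 3 SD of buffer-only wells in both replicate plates, either sign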;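 also: integrated kinetic ratio of fluorescence range over baseline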
HEK293 MPD ctr 2-1 = nonspecific membrane potential effects, parental HEK293, confirmation, counter-screen for TRPC6 inhibitor project, cell-based, second counter screen. 920 tested, 31% active. AID 2779, 2010. parental HEK293 membrane potential dye fluorescence; maximal acetylcholine challenge after compound addition. signal change vs control, % at 10 µM. shares compounds with TRPC6 inh;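 active = membrane potential signal moving either way by over 3 SD of the maximum-effect control, in both duplicate plates, meaning non-specific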
HEK293 MPD ctr-1 = membrane potential modulation in parental HEK293, confirmation, counter-screen for TRPC6 inhibitor project, cell-based; shares compounds with TRPC6 inh; parental HEK293 membrane potential dye fluorescence; membrane potential signal change, % at 10 µM; 920 tested, 60% active;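 active = membrane potential signal shifting up or down by more than 3 SD of buffer-only wells, on both duplicate plates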
HEK293 MPD ctr-2 = parental HEK293 membrane potential modulation, confirmation, counter-screen for TRPC6 modulator project, cell-based | membrane potential signal change, % at 10 µM | shares compounds with TRPC6 inh | AID 488924, 2010 | 2,400 tested, 51% active | membrane potential dye fluorescence;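 active = membrane potential signal moves up or down beyond 5 SD from buffer-only wells, on both duplicate plates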
HEK293 MPD ctr 2-2 = parental HEK293 nonspecific activity of TRPC6 modulators, second screen. shares compounds with TRPC6 inh. membrane potential dye fluorescence; after compound, maximal acetylcholine stimulation. inhibition, % at 10 µM. 2,400 tested, 14% active;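 active = membrane potential signal drops by more than 5 SD from the mean control signal, in both duplicate plates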;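 also: plate controls were acetylcholine ECmax control wells for no effect and buffer only wells for full effect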
TRPC4 ctr mod = TRPC4 modulation by TRPC6 hit compounds, confirmation, selectivity assay for TRPC6 modulator project, cell-based, HEK293 TRPC4/mu-opioid, membrane potential dye, mouse. shares compounds with TRPC6 inh. percent change from control (negative = decrease, positive = increase), % at 10 µM. membrane potential fluorescence. 2,400 tested, 69% active;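 active = membrane potential signal moved up or down beyond 5 SD of buffer control wells, in both duplicate plates, actives on both sides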;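 also: plate controls were assay buffer wells for no effect and DAMGO maximal-effect wells for full effect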
TRPC4 ctr inh 2 = second check of whether TRPC6 modulators also affect mouse TRPC4. HEK293 TRPC4/mu-opioid, membrane potential dye fluorescence; stimulated with maximal-effect DAMGO. 2,400 tested, 55% active. inhibition, % at 10 µM. AID 488928. shares compounds with TRPC6 inh;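 active = drop in membrane potential signal beyond 5 SD of the control wells in both duplicate plates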;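 also: TRPC4 counter screen for TRPC6 hits run under conditions tuned for TRPC6 not TRPC4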
TRPC6 inh conf = mouse TRPC6 channel inhibitors, confirmation, HEK293 cells, membrane potential dye, duplicate | shares compounds with TRPC6 inh | ACh-evoked depolarization | inhibition, % at 10 µM | 3,300 tested, 43% active | AID 488960, 2010;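 active = fluorescence ratio falls more than 5 SD below the full-stimulation control mean, in both duplicate runs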;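 also: integrated fluorescence ratio of peak minus minimum over baseline after agonist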
TRPC6 act conf = mouse TRPC6 channel activators, confirmation, HEK293 cells, membrane potential dye, duplicate | shares compounds with TRPC6 inh | HEK293-TRPC6 membrane potential dye fluorescence, FDSS | activation, % at 10 µM | 2,800 tested, 11% active | AID 488961, 2010;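 active = ratio signal rise beyond 5 SD above unstimulated control wells' mean, seen in both duplicate runs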;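 also: plate controls were buffer EC0 wells for no effect and acetylcholine ECmax response for full effect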
* marks the source's active call; other numbers are inactive results; i = inactive; nt = no result given; + = active, no number.

SMILES	TRPC4 inh	TRPC6 inh	TRPC4 potent	TRPC4 act	TRPC6 act	HEK293 MPD ctr-2	HEK293 MPD ctr 2-2	TRPC4 ctr mod	TRPC4 ctr inh 2	TRPC6 inh conf	TRPC6 act conf	others
O=C(CN1CCN(c2ccccn2)CC1)N1c2ccccc2Sc2ccc(C(F)(F)F)cc21	i	i	i	i	i	nt	nt	nt	nt	nt	nt
CN1C(=S)N(c2cccnc2)C(=O)/C1=C\c1ccc(N(C)C)cc1	i	i	i	i	13*	356%*	i	108%*	i	i	106%*
Clc1ccc(C2Nc3cccc4cccc(c34)N2)cc1	i	i	i	i	i	nt	nt	nt	nt	nt	nt
CCN(C(=O)CSc1nc2ccccc2o1)c1c(N)n(Cc2ccccc2)c(=O)[nH]c1=O	i	i	i	i	i	nt	nt	nt	nt	nt	nt
CC1CN(C(=O)/C=C/c2ccccc2Cl)CC(C)O1 (centres undefined)	i	i	i	i	i	nt	nt	nt	nt	nt	nt
Cc1cccc2c(N)c3c(nc12)N(C)CC3	i	-5.5*	i	i	i	-154%*	91%*	-36%*	81%*	78%*	i
Cc1c(/C=N/Nc2nc3ccccc3[nH]2)c2ccccc2n1C	i	-15*	i	i	i	-192%*	74%*	-40%*	97%*	68%*	i
Cc1ccn2c(Nc3ccccc3C)c(-c3ccccn3)nc2c1	i	-5.7*	i	i	i	-130%*	i	-27%*	81%*	i	i
COc1ccc(C2CC(c3ccc(C)cc3)=NN2C(=O)CCC(=O)O)cc1OC (centres undefined)	i	i	i	i	i	nt	nt	nt	nt	nt	nt
Cc1ccc(-c2nc3ncccn3c2Nc2ccccc2C)o1	i	-5.8*	i	i	i	-115%*	i	-18%*	68%*	i	i
COc1ccc(CN2CCC(C(=O)Nc3ccc(Oc4ccccc4)nc3)CC2)cc1F	i	i	i	i	i	nt	nt	nt	nt	nt	nt
CC(=O)c1cccc(NC(=O)c2cc3nc(C)cc(C)n3n2)c1	i	-5.1*	i	i	i	i	i	i	i	i	i
Oc1ccccc1Oc1ncc(Br)c(Cl)n1	i	i	i	i	i	nt	nt	nt	nt	nt	nt
Cc1nn(Cc2noc(C(=O)NCc3ccccn3)n2)c(C)c1Br	i	i	i	i	i	nt	nt	nt	nt	nt	nt
CCOC(=O)c1cnc2ccc(Br)cc2c1NCCO	i	i	i	i	i	nt	nt	nt	nt	nt	nt
CCN(CC)CCNC1=NCCn2c1cc1cc(OC)ccc12	i	-6.7*	i	i	i	-146%*	i	-28%*	44%*	i	i
COC(=O)c1ccc(C2N=C(c3cccs3)CC(c3ccccc3O)N2)cc1 (centres undefined)	i	i	i	i	i	nt	nt	nt	nt	nt	nt
COc1ccccc1N1CCN(Cc2ccc(O)c3ncccc23)CC1	i	-7.6*	i	i	i	nt	nt	nt	nt	i	i	TRPC4 spec 2=i;TRPC4 spec=i;HEK293 MPD ctr 2-1=i;HEK293 MPD ctr-1=i
COc1ccccc1Nc1nc(N)nc(CSC(=S)N2CCC(C)CC2)n1	i	-5.5*	i	i	i	i	i	i	i	78%*	nt
O=C(Nc1ccc2nccnc2c1)c1cnccn1	i	-5.8*	i	i	i	-272%*	i	-48%*	42%*	49%*	i
Cc1ccc(N=Cc2cc(Br)cc(Cl)c2O)cc1	i	i	i	i	i	nt	nt	nt	nt	nt	nt
O=C(Nc1cccnc1)c1cnn2cccnc12	i	-5.2*	i	i	i	-96%*	i	-10%*	i	i	i
Cc1cc(C)nc(Nc2nc(C)c3cc4c(cc3n2)OCO4)n1	i	-6.8*	i	i	i	nt	nt	nt	nt	i	i	TRPC4 spec 2=i;TRPC4 spec=9.0%*;HEK293 MPD ctr 2-1=-138%*;HEK293 MPD ctr-1=8.5%*
CNC(=O)C1CC(=O)N(c2ccc(OCC(=O)NCc3ccccc3)cc2)C1 (centres undefined)	i	i	i	i	i	nt	nt	nt	nt	nt	nt
CCN(CC)CCCNC1=C(Cl)C(=O)c2ccccc2C1=O	i	-6.2*	i	i	i	-180%*	i	-30%*	47%*	50%*	i
COc1ccc(OC)c(NC(=O)c2ccccc2N(Cc2ccccc2)S(C)(=O)=O)c1	i	i	i	i	i	nt	nt	nt	nt	nt	nt
Cn1c(-c2c(N)n(CCc3ccccc3)c3nc4ccccc4nc23)nc2ccccc21	-6*	-5.7*	i	i	i	264%*	i	56%*	80%*	i	i

Screening results (PubChem)
